Screening results (PubChem)
TAAR1 antagonist: human TAAR1 antagonism; inhibition, % at 3 µM; Q96RJ0; AID 624466; actives 1.5% (n = 360,000); CHO RD-HGA16 TAAR1, Fluo-8 calcium fluorescence, antagonist;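 active = inhibition above a per-plate cutoff, the mean inhibition of test compounds on that plate plus 3 SD, cut at about 49% in these data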;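 also: 0% = DMSO plus EC80 beta-PEA response and 100% = DMSO alone without agonist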
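Material: RD-HGA16 CHO cells with stable hTAAR1 and Gα16; Dosing: single nominal final test compound concentration of 3 µM; Schedule: seeding 17-24 h prior, 75-min 37 °C, 30-min RT dye loading; Detection: kinetic Fluo-8 calcium fluorescence measurement; Measure: % inhibition from peak post-agonist over basal fluorescence ratio; Benchmarks: vehicle and agonist controls.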
TAAR1 ag: human TAAR1 agonism; activation, % at 3 µM; actives 0.99% (n = 360,000); CHO RD-HGA16 TAAR1, Fluo-8 calcium fluorescence; vehicle wells 0%, saturating PEA agonist 100%; AID 624467;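 active = activation above the mean activation of all test compounds in the run plus 3 SD, cut at about 38% in these data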
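test system = CHO RD-HGA16 cells carrying human TAAR1 plus Gα16 | schedule = 17-24 h seeding, 75 min 37 °C dye, 30 min RT | compound dosing = 3 µM single concentration | control set = DMSO and PEA EC100 | replicates = n 1 | signal = Fluo-8 fluorescence, 5 s baseline then 140 s kinetic read | measure = percent activation vs PEA EC100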
CHO parental Ca: counter-screen: ATP calcium response change in parental CHO cells; actives 0.63% (n = 330,000); inhibition, % at 5.6 µM; parental CHO-K1, ATP-induced calcium, Fluo-8 fluorescence; AID 463079;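 active = inhibition above that plate's mean sample inhibition plus 3 SD, cut at about 26% in these data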;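 also: 0% = ATP-challenged DMSO wells and 100% = DMSO wells without ATP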
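Assay system: parental CHO cells; Read-out basis: percent inhibition of ATP-evoked calcium rise, normalized to controls; Benchmarks: ATP and no-ATP DMSO wells; Compound dosing: single nominal dose of 5.6 µM per compound; Signal: Fluo-8 calcium dye fluorescence; Also added: ATP as calcium-mobilizing challenge; Repeats: singlicate.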
OX1R antag-1: OX1R (human) antagonism; actives 1.8% (n = 330,000); inhibition, % at 6.6 µM; OX1R-expressing cells, FRET antagonist read-out; in the data active = inhibition mostly above about 38%, no sharp cut-off; inactive = mostly below about 40%;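 also: 0% = agonist challenge alone and 100% = reference antagonist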
NTR1 ag: agonists of human neurotensin receptor NTR1; AID 493036; NTR1-U2OS beta-arrestin-GFP spot imaging, agonist mode; actives 0.17% (n = 330,000); activation, % at 20 µM;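 active = activation at or above 40% of the spot to cytoplasm intensity ratio, with at least 20 cells analyzed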;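 also: 0% = DMSO without peptide and 100% = 100 nM NTR1 peptide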
Target sequence (P30989 whole entry, looked up): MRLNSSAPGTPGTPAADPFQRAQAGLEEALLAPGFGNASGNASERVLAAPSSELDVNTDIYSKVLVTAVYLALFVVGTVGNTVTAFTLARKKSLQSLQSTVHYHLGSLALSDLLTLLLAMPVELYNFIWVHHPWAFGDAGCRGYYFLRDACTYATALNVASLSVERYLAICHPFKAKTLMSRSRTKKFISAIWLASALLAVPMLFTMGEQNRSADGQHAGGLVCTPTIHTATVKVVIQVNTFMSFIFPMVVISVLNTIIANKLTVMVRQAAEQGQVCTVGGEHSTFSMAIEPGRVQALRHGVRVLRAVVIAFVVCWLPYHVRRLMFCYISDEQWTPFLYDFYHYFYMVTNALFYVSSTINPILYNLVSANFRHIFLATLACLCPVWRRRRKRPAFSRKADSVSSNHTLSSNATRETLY
OX1R antag-2: blocks the human orexin 1 receptor | O43613 | CHO/OX1R cells, Fluo-8 calcium fluorescence, orexin A | inhibition, % at 5 µM | actives 0.43% (n = 330,000);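 active = inhibition above its plate's threshold, mean inhibition of all tested compounds on the plate plus 3 SD, cut at about 37% in these data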;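 also: 0% = orexin A challenge wells and 100% = SB-334867-A antagonist wells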
The depositor's hits bear a star; / = not tested or not shown. Rows were chosen to be rich in hits. Some 4% of all compounds tested hit in one or more screens of this group.

SMILES	TAAR1 antagonist	TAAR1 ag	CHO parental Ca	OX1R antag-1	NTR1 ag	OX1R antag-2
COc1ccc(CN(C)C(=O)[C@@H](Cc2ccccc2)NC(=O)[C@H]2O[C@@H](n3ccc(N)nc3=O)[C@H](O)[C@@H]2O)cc1OC	-13	-1	/	/	/	/
O=C1C(=O)c2ccccc2C(O)=C1c1cccc([N+](=O)[O-])c1	-28	0	-16	52*	-1	1
OCC1(Cc2ccc(F)cc2F)CCCN(CCCc2ccccc2)C1 (stereo not given)	12	3	-19	7	1	-32
O=[N+]([O-])c1ccc(NC(=S)NCCc2ccc(F)cc2)cc1	28	10	34*	65*	7	48*
NC(Cc1ccc(Cl)cc1)c1csc(Nc2cc(NCCCO)ncn2)n1 (stereo not given)	12	0	/	/	/	/
C[C@@H]1CN([C@@H](C)CO)C(=O)c2cc(Br)cnc2O[C@H]1CN(C)Cc1cccnc1	-7	1	/	/	/	/
Cc1ccc([C@H]2N[C@]3(CCCN(Cc4ccc(C(F)(F)F)cc4)C3=O)[C@H]3C(=O)N(Cc4ccccc4)C(=O)[C@@H]23)cc1	7	-1	/	/	/	/
CCCCCCCCCCOC(=O)Cn1c(COc2ccccc2)[n+](C)c2ccccc21	35	31	62*	11	31	73*
CCOC(=O)c1nn(-c2ccccc2C)c(=O)cc1OCC(=O)N1CCN(c2ccccc2)CC1	-5	-1	-19	21	-1	-18
COc1cc(NC(=O)C2CCN(S(=O)(=O)c3cccs3)CC2)cc(OC)c1	-3	3	-2	51*	3	17
COc1ccc(Cn2nnnc2CN(Cc2cc3ccc(C)cc3[nH]c2=O)C2CCCC2)cc1	13	1	-29	43*	4	-1
COc1cc(NC(=O)NC2Cc3ccccc3C2)cc(OC)c1	-11	1	-24	3	-1	-21
CCCCN(C(=O)c1ccc([N+](=O)[O-])s1)c1c(N)n(CC(C)C)c(=O)[nH]c1=O	-9	0	-1	29	0	-8
Cc1[nH]c2ccccc2c1C(=O)CN1CCN(c2ccc(Cl)cc2)CC1	15	8	-10	10	6	-15
CCOC(=O)C1CCCN(S(=O)(=O)c2ccc(S(=O)(=O)N(CC)CC)cc2)C1 (stereo not given)	28	5	51*	46	0	47*
O=C(Nc1cccc(C(F)(F)F)c1)NC1CCN(S(=O)(=O)c2ccc(F)cc2)CC1	18	13	34*	7	-3	-5
CC(C)c1cc(C(=O)Nc2cccc(C(F)(F)F)c2)no1	3	7	-4	19	1	-2
O=C(COC(=O)CSc1ccc(F)cc1)NNC(=O)c1ccc([N+](=O)[O-])cc1	-3	1	-2	59*	0	3
O=C(Nc1ccccc1)N1CCN(c2ccccc2)CC1	-5	3	/	/	/	/
COc1ccccc1-c1ccc([C@@H]2C[C@H]3[C@H](CON3C)CN2CC2CCCCC2)cc1	-36	3	/	/	/	/
Cc1nc(C(=O)O)nn1-c1ccc([N+](=O)[O-])cc1	15	-1	-3	46*	0	7
COc1cccc(Nc2cc(C)c3ccccc3n2)c1	-15	-3	-28	49*	6	-30
CN(C)CCCN(CCCN(C)C)C(=S)Nc1ccc(S(=O)(=O)N2CCOCC2)cc1	-29	2	4	7	2	-6
COc1ccc(-c2cn[nH]c2-c2ccc(OCc3ccccc3)cc2O)cc1	10	-1	54*	8	30	16
COc1c(C)cccc1C(=O)Nc1ccc(N2CCN(C(=O)c3ccccc3C)CC2)cc1	55*	11	-24	6	5	-22
SMILES	TAAR1 antagonist	TAAR1 ag	CHO parental Ca	OX1R antag-1	NTR1 ag	OX1R antag-2
CN(c1ccc(C(=O)COC(=O)C2CC2)cc1)S(C)(=O)=O	-6	5	-5	8	2	3
Cn1c(=O)c2c(ncn2CC(=O)OCCCC(=O)c2ccc(Br)cc2)n(C)c1=O	-10	4	35*	18	2	38
O=C(CC(c1ccccc1)(c1ccccc1)c1ccccc1)N[C@@H](Cc1ccc(O)cc1)C(=O)O	6	-1	-16	50*	4	-2
CCC(=NNc1ccc([N+](=O)[O-])cc1[N+](=O)[O-])c1ccccc1	-20	1	/	/	/	/
COc1cc(NC(=O)c2cc(C)no2)cc(OC)c1OC	3	5	-8	10	1	-11
COc1cc(/C=N/NC(=O)c2cccnc2)ccc1OC(=O)c1cc(OC)c(OC)c(OC)c1	44	13	-9	9	3	-16
Cc1ccc(-c2cc(C(=O)N3CCN(c4ccccc4O)CC3)c3ccccc3n2)o1	62*	14	-3	9	6	-9
CC(=O)N[C@@H](Cc1c[nH]c2ccccc12)C(=O)OCC(=O)Nc1ccc(Cl)c(S(=O)(=O)N(C)C)c1	19	11	5	54*	4	23
CCN1/C(=C2/SC(=S)N(C)C2=O)C=Cc2cc(C)ccc21	-17	1	-7	8	0	-21
CC(C)N(C(=O)CSc1nc2ccccc2n1-c1ccccc1)C(C)C	-10	1	-31	55*	9	-23
N/C(=N\O)c1ccc([N+](=O)[O-])s1	1	5	-2	47*	0	-8
O=C(COC(=O)C1CC2CCCC(C1)C2=O)NC(=O)c1ccc(OC(F)F)cc1 (stereo not given)	-2	3	1	6	1	9
C#CCn1c(S(=O)(=O)Cc2ccc(F)cc2)nc(-c2ccccc2)c1-c1ccccc1	4	2	-19	40*	6	-20
Cc1nc2ccccc2nc1SCC(=O)c1ccccc1	13	3	52*	39	1	17
Cc1nc2ccccc2c2c1C(=O)NC2=O	/	/	-6	39*	3	-4
CC(=O)c1cccc(NC(=O)CSc2nc(=O)n(CCN3CCOCC3)c3c2CCC3)c1	0	4	-13	15	0	-24
Cc1ccc(NC2=C(NCCO)C(=O)c3ccccc3C2=O)cc1	2	-1	-11	56*	0	-12
Cc1[nH][nH]c(=O)c1C(c1ccc(-c2ccc(Cl)c(Cl)c2)o1)c1c(C)[nH][nH]c1=O	105*	32	-5	1	2	15
Cc1ccc(CC(=O)Nc2nc3ccccc3s2)cc1	4	19	-18	21	-2	-15
O=C(CN1CCN(c2ccccc2O)CC1)Nc1ccccc1C(=O)NCCc1ccccc1	61*	18	-15	19	12	-10
Cc1csc(CNC(=O)C2CCC(=O)N(CCCc3ccccc3)C2)n1 (stereo not given)	-7	5	2	8	0	-4
